In ChEMBL document CHEMBL3232735, “Pyrrolopyrimidine-inhibitors with hydantoin moiety as spacer can explore P4/S4 interaction on plasmin” (Bioorg Med Chem, 2014):

Assays:
[1] = target: Urokinase-type plasminogen activator (Homo sapiens, UniProt P00749); assay: Inhibition of human plasma urokinase using Glu-Gly-Arg-pNA (S-2444) peptide as substrate assessed as reduction of enzyme hydrolytic activity
Outline: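 Urokinase hydrolysis of S-2444 at 0.1 mM, monitored by absorbance at 405 nm. IC50 defined as the inhibitor concentration that lowers absorbance by 50% compared with enzyme run under the same conditions without inhibitor.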

Plasminogen = Plasminogen (Homo sapiens, UniProt P00747); assay: Inhibition of human plasmin using H-D-Val-Leu-LyspNA (S-2251) peptide as substrate assessed as reduction of enzyme hydrolytic activity
Outline: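 Plasmin activity was measured with 0.3 mM S-2251 as substrate and read as absorbance at 405 nm. IC50 is the inhibitor concentration cutting absorbance by 50% compared with the inhibitor-free control under the same conditions.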

Plasma kallikrein = Plasma kallikrein (Homo sapiens, UniProt P03952); assay: Inhibition of human plasma kallikerin using H-D-Phe-Pro-Arg-pNA (S-2302) peptide as substrate assessed as reduction of enzyme hydrolytic activity
Outline: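 Plasma kallikrein activity on synthetic peptide substrate S-2302 at 0.2 mM, with and without inhibitor. Hydrolysis followed as absorbance at 405 nm. IC50 is the inhibitor concentration giving a 50% drop in absorbance compared with the uninhibited control under the same conditions.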

Sequence of Plasminogen (P00747 97-580 limits assumed): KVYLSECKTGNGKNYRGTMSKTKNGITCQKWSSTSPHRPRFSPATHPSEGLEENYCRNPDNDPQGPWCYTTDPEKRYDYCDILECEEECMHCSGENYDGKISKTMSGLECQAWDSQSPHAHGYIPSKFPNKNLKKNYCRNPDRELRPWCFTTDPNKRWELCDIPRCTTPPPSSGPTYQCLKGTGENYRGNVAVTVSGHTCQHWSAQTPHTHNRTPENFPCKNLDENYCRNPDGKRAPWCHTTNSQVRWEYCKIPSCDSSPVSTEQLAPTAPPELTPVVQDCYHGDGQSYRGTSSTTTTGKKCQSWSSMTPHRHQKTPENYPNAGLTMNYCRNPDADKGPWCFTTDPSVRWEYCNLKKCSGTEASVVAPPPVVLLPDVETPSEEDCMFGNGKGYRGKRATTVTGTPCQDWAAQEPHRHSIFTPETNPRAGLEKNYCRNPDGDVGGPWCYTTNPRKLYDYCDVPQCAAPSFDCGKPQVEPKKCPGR
Sequence of Plasminogen (P00747 581-810 limits assumed): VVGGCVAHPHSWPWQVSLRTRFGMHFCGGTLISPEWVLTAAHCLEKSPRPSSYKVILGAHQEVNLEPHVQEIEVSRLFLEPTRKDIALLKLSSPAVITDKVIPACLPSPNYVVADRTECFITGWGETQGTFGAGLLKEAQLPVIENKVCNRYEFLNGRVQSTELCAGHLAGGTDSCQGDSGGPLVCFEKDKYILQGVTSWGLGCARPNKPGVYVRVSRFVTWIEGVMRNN
Sequence of Plasma kallikrein (P03952 20-390 limits assumed): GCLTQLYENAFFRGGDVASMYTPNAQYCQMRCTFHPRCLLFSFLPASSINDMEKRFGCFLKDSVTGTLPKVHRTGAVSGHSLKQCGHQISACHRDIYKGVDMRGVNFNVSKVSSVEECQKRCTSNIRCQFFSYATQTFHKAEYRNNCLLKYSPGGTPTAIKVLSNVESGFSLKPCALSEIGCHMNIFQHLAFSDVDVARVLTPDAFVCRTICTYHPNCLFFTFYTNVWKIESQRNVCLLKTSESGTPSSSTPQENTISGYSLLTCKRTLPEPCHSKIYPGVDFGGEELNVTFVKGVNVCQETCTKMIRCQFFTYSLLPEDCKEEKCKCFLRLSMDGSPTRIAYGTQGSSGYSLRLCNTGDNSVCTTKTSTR
Sequence of Plasma kallikrein (P03952 391-638 limits assumed): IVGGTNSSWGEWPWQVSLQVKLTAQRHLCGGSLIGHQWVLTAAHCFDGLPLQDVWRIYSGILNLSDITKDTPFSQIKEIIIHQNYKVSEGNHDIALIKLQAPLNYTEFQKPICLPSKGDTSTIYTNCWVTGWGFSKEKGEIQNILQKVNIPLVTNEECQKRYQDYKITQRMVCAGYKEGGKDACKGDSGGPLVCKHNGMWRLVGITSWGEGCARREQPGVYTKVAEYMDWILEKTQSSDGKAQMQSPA

Row | Structure (SMILES) | IC50 [1] [µM] | IC50 (Plasminogen) [µM] | IC50 (Plasma kallikrein) [µM]
1 | Cn1c(CN2C(=O)CN(c3ccc(OCc4ccncc4)c(C(N)=O)c3)C2=O)cc2cnc(C(=O)N[C@H](C#N)CCCCN)nc21 | > 1000 | 170 | > 1000
2 | Cn1c(CN2CC(=O)N(c3ccc(Oc4ccccc4)cc3)CC2=O)cc2cnc(C(=O)N[C@H](C#N)CCCCN)nc21 | > 1000 | 960 | > 1000
3 | CN1CC(=O)N(Cc2cc3cnc(C(=O)N[C@H](C#N)CCCCN)nc3n2C)C1=O | > 1000 | > 1000 | > 1000
4 | Cn1c(CN2C(=O)CN(c3cccc(S(N)(=O)=O)c3)C2=O)cc2cnc(C(=O)N[C@H](C#N)CCCCN)nc21 | > 1000 | 220 | > 1000
5 | Cn1c(CN2C(=O)CN(c3cccc(C#N)c3)C2=O)cc2cnc(C(=O)N[C@H](C#N)CCCCN)nc21 | > 1000 | 220 | > 1000
6 | Cn1c(CN2C(=O)CN(c3ccc(Oc4ccccc4)cc3)C2=O)cc2cnc(C(=O)N[C@H](C#N)CCCCN)nc21 | > 400 | 51 | > 1000
7 | COc1ccc(Oc2ccc(N3CC(=O)N(Cc4cc5cnc(C(=O)N[C@H](C#N)CCCCN)nc5n4C)C3=O)cc2)cc1 | > 400 | 64 | > 1000
8 | Cn1c(CN2C(=O)CN(c3ccc(OCc4ccncc4)cc3)C2=O)cc2cnc(C(=O)N[C@H](C#N)CCCCN)nc21 | > 1000 | 87 | > 1000
9 | Cn1c(CN2C(=O)CN(c3ccc(Oc4ccc5ncccc5c4)cc3)C2=O)cc2cnc(C(=O)N[C@H](C#N)CCCCN)nc21 | > 400 | > 250 | > 1000
10 | Cn1c(CN2C(=O)CN(c3ccc(Oc4ccccc4)c(C(N)=O)c3)C2=O)cc2cnc(C(=O)N[C@H](C#N)CCCCN)nc21 | > 1000 | 510 | > 1000

Other lines, results leading:

Row | IC50 [1] [µM] | IC50 (Plasminogen) [µM] | IC50 (Plasma kallikrein) [µM] | Structure (SMILES)
11 | > 1000 | 130 | 740 | Cn1c(CN2C(=O)CN(c3ccc(F)cc3)C2=O)cc2cnc(C(=O)N[C@H](C#N)CCCCN)nc21
12 | > 1000 | 180 | > 1000 | COc1ccc(N2CC(=O)N(Cc3cc4cnc(C(=O)N[C@H](C#N)CCCCN)nc4n3C)C2=O)cc1
13 | > 1000 | 330 | > 1000 | CCCc1ccc(N2CC(=O)N(Cc3cc4cnc(C(=O)N[C@H](C#N)CCCCN)nc4n3C)C2=O)cc1
14 | > 400 | 260 | > 1000 | Cn1c(CN2C(=O)CN(c3ccc(S(N)(=O)=O)cc3)C2=O)cc2cnc(C(=O)N[C@H](C#N)CCCCN)nc21
15 | > 1000 | 160 | > 1000 | Cn1c(CN2C(=O)CN(c3ccc(C(N)=O)cc3)C2=O)cc2cnc(C(=O)N[C@H](C#N)CCCCN)nc21
16 | > 1000 | 210 | > 1000 | Cn1c(CN2C(=O)CN(c3ccc(C#N)cc3)C2=O)cc2cnc(C(=O)N[C@H](C#N)CCCCN)nc21
17 | > 1000 | 100 | > 1000 | Cn1c(CN2C(=O)CN(c3cccc(C(N)=O)c3)C2=O)cc2cnc(C(=O)N[C@H](C#N)CCCCN)nc21
18 | > 1000 | 250 | > 1000 | CC(=O)COc1ccc(N2CC(=O)N(Cc3cc4cnc(C(=O)N[C@H](C#N)CCCCN)nc4n3C)C2=O)cc1
19 | > 1000 | 400 | > 1000 | Cn1c(CN2C(=O)CN(c3ccc(OCC(N)=O)cc3)C2=O)cc2cnc(C(=O)N[C@H](C#N)CCCCN)nc21
20 | > 1000 | 130 | > 1000 | Cn1c(CN2C(=O)CN(c3ccc(OCC#N)cc3)C2=O)cc2cnc(C(=O)N[C@H](C#N)CCCCN)nc21
21 | > 1000 | 99 | > 1000 | Cn1c(CN2C(=O)CN(c3ccc(Oc4ccccc4C(N)=O)cc3)C2=O)cc2cnc(C(=O)N[C@H](C#N)CCCCN)nc21
